Key:
Enterococcus faecalis [1] = experiment: Antibacterial activity against vancomycin-susceptible Enterococcus faecalis ATCC 29212 assessed as bacterial growth inhibition incubated for 24 hrs by CLSI protocol based broth microdilution method; format: functional
Escherichia coli = experiment: Antibacterial activity against penicillin-susceptible Escherichia coli ATCC 25922 assessed as inhibition of bacterial growth measured by broth microdilution method; format: functional; conditions: time 24 hrs
Procedure, shortened: (§1)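 Broth microdilution in Mueller Hinton broth. A 0.5 McFarland suspension was diluted tenfold, giving an inoculum of 1.5 × 10⁷ cfu/mL. This was added to 2-fold serial compound dilutions from […]. Plates were incubated aerobically at 37 °C for 24 h. MIC was the lowest concentration with no visible turbidity.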

Streptococcus pyogenes [2] = experiment: Antibacterial activity against erythromycin-susceptible Streptococcus pyogenes clinical isolate 1 assessed as bacterial growth inhibition incubated for 24 hrs by CLSI protocol based broth microdilution method; format: functional
Staphylococcus aureus [3] = experiment: Antibacterial activity against Staphylococcus aureus assessed as inhibition of bacterial growth measured by broth microdilution method; format: functional; conditions: time 24 hrs; procedure, shortened: as §1
Enterococcus faecalis [4] = experiment: Antibacterial activity against vancomycin-resistant Enterococcus faecalis ATCC 51299 assessed as bacterial growth inhibition incubated for 24 hrs by CLSI protocol based broth microdilution method; format: functional
Pseudomonas aeruginosa = experiment: Antibacterial activity against penicillin-susceptible Pseudomonas aeruginosa ATCC27853 assessed as bacterial growth inhibition incubated for 24 hrs by CLSI protocol based broth microdilution method; format: functional
Bacillus pumilus [5] = experiment: Antibacterial activity against penicillin-susceptible Bacillus pumilus CMCC 63202 assessed as bacterial growth inhibition by broth dilution method; format: functional; conditions: time 24 hrs; procedure, shortened: as §1
Streptococcus pyogenes [6] = experiment: Antibacterial activity against erythromycin-resistant Streptococcus pyogenes 2 assessed as bacterial growth inhibition incubated for 24 hrs by CLSI protocol based broth microdilution method; format: functional
Staphylococcus aureus [7] = experiment: Antibacterial activity against erythromycin-susceptible Staphylococcus aureus ATCC 25923 assessed as bacterial growth inhibition incubated for 24 hrs by CLSI protocol based broth microdilution method; format: functional
Staphylococcus aureus [8] = experiment: Antibacterial activity against methicillin-resistant Staphylococcus aureus ATCC 43300 assessed as inhibition of bacterial growth by broth microdilution method; format: functional; conditions: time 24 hrs
Procedure, shortened: (§2)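 Broth microdilution MIC. A 0.5 McFarland suspension was diluted 10-fold and added at 1.5 × 10⁷ cfu/mL to 2-fold dilutions (0.125–64) in Mueller Hinton broth. Incubated aerobically 24 h at 37 °C. MIC was the lowest concentration with no visible turbidity.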

[9] = system: Staphylococcus epidermidis; experiment: Antibacterial activity against penicillin-resistant Staphylococcus epidermidis assessed as inhibition of bacterial growth measured by broth microdilution method; format: functional; conditions: time 24 hrs
Enterococcus faecium [10] = experiment: Antibacterial activity against vancomycin-resistant Enterococcus faecium ATCC 51559 assessed as bacterial growth inhibition incubated for 24 hrs by CLSI protocol based broth microdilution method; conditions: ATCC 51559, 24 h
Enterococcus faecium [11] = experiment: Antibacterial activity against vancomycin-susceptible Enterococcus faecium ATCC19434 assessed as bacterial growth inhibition incubated for 24 hrs by CLSI protocol based broth microdilution method; conditions: ATCC19434, 24 h
Bacillus subtilis [12] = experiment: Antibacterial activity against penicillin-susceptible Bacillus subtilis ATCC 9372 assessed as bacterial growth inhibition incubated for 24 hrs by CLSI protocol based broth microdilution method; format: functional
Staphylococcus aureus [13] = experiment: Bactericidal activity against methicillin-resistant Staphylococcus aureus ATCC 43300 measured after 24 hrs by CLSI protocol based method; format: functional
Procedure, shortened: (§3)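 MBC after broth microdilution. After 24 h, aliquots from clear wells were plated on tryptic soy agar and incubated aerobically 24 h at 37 °C. MBC was the lowest concentration giving no colonies.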

[14] = system: Staphylococcus epidermidis; experiment: Bactericidal activity against penicillin-resistant Staphylococcus epidermidis measured after 24 hrs by CLSI protocol based method; format: functional; procedure, shortened: as §3
Staphylococcus aureus [15] = experiment: Bactericidal activity against penicillin-resistant Staphylococcus aureus measured after 24 hrs by CLSI protocol based method; format: functional; procedure, shortened: as §3
Bacillus subtilis [16] = experiment: Ratio of MBC to MIC against penicillin-susceptible Bacillus subtilis ATCC 9372; format: functional
Procedure, shortened: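 Ratio of MBC to MIC, both measured by broth microdilution in MH broth (37 °C, 24 h); MBC was scored by subculturing clear wells onto tryptic soy agar for 24 h. Following CLSI, a ratio of 4 or less counts as bactericidal.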

Staphylococcus aureus [17] = experiment: Ratio of MBC to MIC against erythromycin-susceptible Staphylococcus aureus ATCC 25923; format: functional
Procedure, shortened: (§4)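 MBC/MIC ratio from the broth microdilution MIC (24 h, 37 °C, MH broth) and the MBC (clear wells subcultured on tryptic soy agar, 24 h). A ratio ≤4 is read as bactericidal per CLSI.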

[18] = molecular target: T1, Cell division protein FtsZ (Escherichia coli K-12, UniProt P0A9A6); experiment: Inhibition of FtsZ in Escherichia coli assessed as disruption of Z ring formation
T1 sequence (P0A9A6 whole entry): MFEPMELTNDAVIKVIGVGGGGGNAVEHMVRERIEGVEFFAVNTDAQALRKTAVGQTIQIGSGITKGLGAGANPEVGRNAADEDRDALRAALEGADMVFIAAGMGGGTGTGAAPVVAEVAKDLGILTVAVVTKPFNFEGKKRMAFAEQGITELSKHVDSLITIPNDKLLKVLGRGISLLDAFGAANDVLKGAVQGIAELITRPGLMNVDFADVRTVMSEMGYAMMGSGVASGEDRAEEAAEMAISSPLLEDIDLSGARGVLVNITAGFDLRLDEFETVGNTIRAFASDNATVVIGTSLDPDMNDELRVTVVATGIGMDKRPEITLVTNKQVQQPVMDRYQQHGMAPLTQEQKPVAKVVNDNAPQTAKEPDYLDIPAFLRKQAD

[19] = molecular target: T2, Cell division protein FtsZ (Bacillus subtilis, UniProt A5Z1V5); experiment: Inhibition of FtsZ in Bacillus subtilis assessed as disruption of Z ring formation
T2 sequence (A5Z1V5 whole entry): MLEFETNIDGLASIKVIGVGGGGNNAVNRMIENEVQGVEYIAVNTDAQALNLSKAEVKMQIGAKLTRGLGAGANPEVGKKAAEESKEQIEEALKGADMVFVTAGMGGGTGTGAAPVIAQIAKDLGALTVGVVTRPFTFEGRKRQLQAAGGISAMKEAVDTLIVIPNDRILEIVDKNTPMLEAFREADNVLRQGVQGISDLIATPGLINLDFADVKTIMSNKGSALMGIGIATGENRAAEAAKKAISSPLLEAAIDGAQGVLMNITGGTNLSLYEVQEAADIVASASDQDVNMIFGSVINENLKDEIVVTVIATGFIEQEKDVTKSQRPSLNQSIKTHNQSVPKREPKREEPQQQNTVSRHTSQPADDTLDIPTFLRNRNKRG

Staphylococcus aureus [20] = experiment: Ratio of MBC to MIC against penicillin-resistant Staphylococcus aureus; format: functional; procedure, shortened: as §4
Bacillus pumilus [21] = experiment: Bactericidal activity against penicillin-susceptible Bacillus pumilus CMCC 63202 measured after 24 hrs by CLSI protocol based method; format: functional
Procedure, shortened: (§5)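 MBC followed on from the 24 h broth microdilution MIC plates. Aliquots from clear wells were spread on tryptic soy agar and incubated aerobically at 37 °C for 24 h. MBC was the minimum concentration giving no colonies.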

[22] = system: Staphylococcus epidermidis; experiment: Ratio of MBC to MIC against penicillin-resistant Staphylococcus epidermidis; format: functional; procedure, shortened: as §4
Bacillus subtilis [23] = experiment: Bactericidal activity against penicillin-susceptible Bacillus subtilis ATCC 9372 measured after 24 hrs by CLSI protocol based method; format: functional; procedure, shortened: as §5
Bacillus pumilus [24] = experiment: Ratio of MBC to MIC against penicillin-susceptible Bacillus pumilus CMCC 63202; format: functional; procedure, shortened: as §4
Staphylococcus aureus [25] = experiment: Antibacterial activity against penicillin-resistant Staphylococcus aureus assessed as inhibition of bacterial growth measured by broth microdilution method; format: functional; conditions: time 24 hrs; procedure, shortened: as §2
Staphylococcus aureus [26] = experiment: Bactericidal activity against erythromycin-susceptible Staphylococcus aureus ATCC 25923 measured after 24 hrs by CLSI protocol based method; format: functional; procedure, shortened: as §3

Row | Compound | MIC (Enterococcus faecalis [1]) [µg/mL] | MIC (Escherichia coli) [µg/mL] | MIC (Streptococcus pyogenes [2]) [µg/mL] | MIC (Staphylococcus aureus [3]) [µg/mL] | MIC (Enterococcus faecalis [4]) [µg/mL] | MIC (Pseudomonas aeruginosa) [µg/mL] | MIC (Bacillus pumilus [5]) [µg/mL] | MIC (Streptococcus pyogenes [6]) [µg/mL] | MIC (Staphylococcus aureus [7]) [µg/mL] | MIC (Staphylococcus aureus [8]) [µg/mL] | MIC [9] [µg/mL] | MIC (Enterococcus faecium [10]) [µg/mL] | MIC (Enterococcus faecium [11]) [µg/mL] | MIC (Bacillus subtilis [12]) [µg/mL] | MIC (Staphylococcus aureus [25]) [µg/mL] | further results
1 | COc1ccc2cc3[n+](cc2c1OC)CCc1cc2c(cc1-3)OCO2.[Cl-] [BERBERINE CHLORIDE] | > 64 | > 64 | > 64 | > 64 | > 64 | > 64 | > 64 | 64 | 64 | > 64 | > 64 | > 64 | > 64 | > 64 |  | 
2 | C[n+]1cc2c3c(ccc2c2ccc4cc5c(cc4c21)OCO5)OCO3.[Cl-] [SANGUINARIUM CHLORIDE] | 16 | 32 | 2 | 8 | 32 | > 64 | 4 | 2 | 4 | 8 | 8 | 32 | 64 | 4 | 16 | MBC (Staphylococcus aureus [13]): > 64 µg/mL; MIC [14]: 64 µg/mL; MBC (Staphylococcus aureus [15]): 128 µg/mL; Ratio (Bacillus subtilis [16]): 16; Ratio (Staphylococcus aureus [17]): >32; IC50 [18]: 12.5 µM; IC50 [19]: 2.72 µM; Ratio (Staphylococcus aureus [20]): 8; MBC (Bacillus pumilus [21]): > 64 µg/mL; Ratio [22]: 64; MBC (Bacillus subtilis [23]): 64 µg/mL; Ratio (Bacillus pumilus [24]): >64; MBC (Staphylococcus aureus [26]): > 64 µg/mL
3 | C[n+]1c2ccccc2cc2ccccc21.[I-] | > 64 | > 64 | > 64 | > 64 | > 64 | > 64 | > 64 | > 64 | > 64 | > 64 | > 64 | > 64 | > 64 | > 64 |  | 
4 | C[n+]1c2ccccc2c(/C=C/c2ccc(Cl)cc2Cl)c2ccccc21.[I-] | 2 | 32 | 0.25 | 1 | 8 | > 64 | 2 | 0.5 | 0.5 | 1 | 2 | 4 | 4 | 0.5 | 2 | 
5 | CCCCc1ccc(/C=C/c2c3ccccc3[n+](C)c3ccccc23)cc1.[I-] |  | > 64 | 0.5 | 2 |  | > 64 | 0.5 | 0.5 | 1 | 8 | 2 |  |  | 1 | 8 | 
6 | CCc1ccc(C#Cc2c3ccccc3[n+](C)c3ccccc23)cc1.[I-] | 2 | > 64 | 4 | 2 | 8 | > 64 | 2 | 4 | 2 | 2 | 8 | 4 | 4 | 2 | 4 | 

Source: ChEMBL document CHEMBL4837210 (Eur J Med Chem, 2021)
